BB579 growth dn – reduces growth of yeast BB579 in restrictive medium; S. cerevisiae BB579 growth, OD615, 48 h; inhibition, % at 10 µM; 140,000 tested, 0.51% active;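 active = inhibition above a set limit, 3 SD over the mean compound inhibition, cut at about 44% in these data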
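Assay system – yeast BB579 (DeaD) · Dosing – single compound dose of 10 µM, 0.25% DMSO final · Detection – OD615 turbidity measurement · Buffer or medium – CSMM-D restrictive synthetic medium containing dextrose (glucose) · Benchmarks – positive control amphotericin B 10 µg/mL · Incubation – 48 h exposure, 30 °C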
Measles CPE – protection of cells from measles virus; Measles virus-infected cells, CPE protection, absorbance; protection (pct of control), % at 4 µM; 140,000 tested, 1.5% active; in the data active = protection mostly above about 24%, no sharp cut-off; inactive = mostly below about 26%
Efa HMGR inh – inhibitors of class II HMG-CoA reductase from Enterococcus faecalis; purified E. faecalis HMGR, NADPH absorbance 340 nm kinetic; inhibition, % at 10 µM; 190,000 tested, 0.41% active; AID 1066;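 active = inhibition above a set limit, the median over all tested compounds plus 3 SD, cut at about 9.5% in these data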;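 also: enzyme runs in reverse so mevalonate oxidation gives rising NADPH absorbance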
Yeast lifespan up – extends the lifespan of yeast. 130,000 tested, 0.68% active. AID 775. inhibition of the nicotinamide effect, % at 10 µM. S. cerevisiae growth with nicotinamide, OD615; deaD strain in restrictive glucose medium;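 active = inhibition above a set limit, placed 3 SD over the median of all compounds, cut at about 26% in these data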
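Test system – modified budding yeast, DeaD strain · Compound – single dose 10 µM compound, 0.25% DMSO · Times – culture preincubation 4 h, compound exposure 48 h, both 30 °C · Detection – optical density (absorbance) at 615 nm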
Rad51 HR inh – Rad51 (human) homologous recombination inhibition; AID 1385; Q06609; inhibition, % at 10 µM; hRad51 DNA strand exchange, fluorescence dequenching; 200,000 tested, 0.085% active;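 active = inhibition above 40% at the single screening dose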
Target sequence (Q06609 whole entry, looked up): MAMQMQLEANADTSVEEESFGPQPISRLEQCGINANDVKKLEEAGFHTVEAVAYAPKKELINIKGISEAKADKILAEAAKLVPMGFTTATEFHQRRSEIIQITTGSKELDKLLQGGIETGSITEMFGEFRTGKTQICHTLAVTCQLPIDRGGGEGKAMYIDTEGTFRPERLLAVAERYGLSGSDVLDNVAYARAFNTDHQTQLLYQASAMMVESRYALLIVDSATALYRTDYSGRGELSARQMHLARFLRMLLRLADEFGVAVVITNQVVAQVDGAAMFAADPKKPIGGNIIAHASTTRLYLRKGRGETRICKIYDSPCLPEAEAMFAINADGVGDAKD
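Test system – preformed human Rad51 ssDNA filaments · Reagent – Donor/quencher-labelled 47-bp dsDNA substrate · Incubation – 37 °C 15-min filament assembly, 30-min compound preincubation, 15-min exchange · Signal – FRET fluorescence dequenching, excitation 485 nm, emission 520 nm · Read-out – percent inhibition from fluorescence, normalised to plate control and blank means · Benchmarks – plate control and blank wells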
Arbovirus inh – blocks arbovirus infection; AID 1251; 200,000 tested, 0.37% active; arbovirus infection cell-based antiviral screen; inhibition, % at 10 µM; in the data active = inhibition above about 30%
Large screens that a line does not name were inactive. Shown are actives, neighbours in structure and some others; about 2.4% of the full set was active somewhere.

Cc1oc(-c2cccs2)[n+]([O-])c1C	none
COc1c(Cl)cc(C(=O)Nc2ccccc2C(=O)O)cc1Cl	Arbovirus inh 62
Oc1ccccc1CN1CCC(C(O)(c2ccccc2)c2ccccc2)CC1	none
Cc1ccc(S(=O)(=O)Oc2ccc(/C=N/NC(=O)c3cccnc3)cc2)cc1	none (no result: BB579 growth dn, Measles CPE, Yeast lifespan up)
Brc1ccccc1-c1nnc(SCc2nc3ccccc3s2)o1	Arbovirus inh 34.0
COc1ccc2cc(C(c3nnnn3C3CCCC3)N3CCCCCC3)c3nnnn3c2c1 (configuration not stated)	Efa HMGR inh 11 (no result: Yeast lifespan up)
Cc1cc(SCC(=O)OCC(=O)NCC2CCCO2)c(C)cc1Br (configuration not stated)	none (no result: BB579 growth dn, Measles CPE, Yeast lifespan up)
CN(C)CCn1c(=S)[nH]c2ccccc2c1=O	none
CCn1ccnc1CN1CCc2c([nH]c3ccccc23)C1C1CCCCC1 (configuration not stated)	none (no result: BB579 growth dn, Measles CPE, Yeast lifespan up)
CC1(C)C2CCC(C2)C1(C)NC(=O)CNCc1cccs1 (configuration not stated)	Arbovirus inh 30.1 (no result: BB579 growth dn, Measles CPE, Yeast lifespan up)
CSc1ccc(S(=O)(=O)N(CC(=O)NN=C2CCN(C)CC2)c2ccc(C)cc2)cc1	none (no result: BB579 growth dn, Measles CPE, Yeast lifespan up)
CN(CCOC(=O)c1ccc2c(c1)OCCO2)C(C)(C)C	Measles CPE 88 (no result: Yeast lifespan up)
O=C1OCC(CO)(CO)N=C1NNc1ccc(Cl)c(Cl)c1	BB579 growth dn 98
Cc1c(NC(=O)COC(=O)c2cc(-c3ccc(-c4ccccc4)cc3)nc3ccccc23)c(=O)n(-c2ccccc2)n1C	Measles CPE 38.1
Cn1cc(SCC(=O)NCc2ccc3c(c2)OCO3)c2ccccc21	none
CC1(C)Cc2nc(N3CCOCC3)c(C#N)cc2CO1	Measles CPE 17.9
COc1ccc(NC(=O)Nc2c(C)n(C)n(-c3ccccc3)c2=O)cc1	none
Oc1ccc(CNC2CCCCC2)cc1	none
CCOC(=O)CN1C(=O)N[C@@H](CCc2ccccc2)[C@@H](C(=O)OC)[C@H]1C	Rad51 HR inh 52.9 (no result: BB579 growth dn, Measles CPE, Efa HMGR inh, Yeast lifespan up, Arbovirus inh)
CCN(CC)C(=O)Cn1cnc2c1c(=O)n(C)c(=O)n2C	Measles CPE 43.7
COc1ccc(OC)c(C2C=C(C34CC5CC(CC(C5)C3)C4)NC(=S)N2)c1 (configuration not stated)	Measles CPE 34
CCOc1ccc(-n2c(SCC(=O)c3c(N)n(C)c(=O)n(C)c3=O)nnc2-c2cccnc2)cc1	none
CC(C)C(=O)n1nc(-c2cccnc2)nc1NCc1ccc(F)cc1	none (no result: BB579 growth dn, Measles CPE, Yeast lifespan up, Rad51 HR inh)
Cc1ccc(-c2nc(N3CCOCC3)sc2C(=O)N2CCCCC2)cc1	none
Cc1ccc(C2=NN(C(=O)CCl)C(c3cccs3)C2)o1 (configuration not stated)	Yeast lifespan up 35
COc1cccc(OC)c1C(=O)NC(C)C12CC3CC(CC(C3)C1)C2 (configuration not stated)	Arbovirus inh 43
Cc1nnc(SC(C)C(=O)Nc2ncc(Cl)cc2Cl)n1Cc1ccccc1 (configuration not stated)	none
O=[N+]([O-])c1ccc2[nH]nc(-c3ccccc3)c2c1	Efa HMGR inh 9.8
Cc1cccc2nc(CSc3ccccc3C(=O)O)cn12	Measles CPE 54.2
Oc1ccccc1CN1CCCN(Cc2ccccc2O)C1	Arbovirus inh 69.9
O=C(COC(=O)CCc1nc2ccccc2c(=O)[nH]1)NC1CCS(=O)(=O)C1 (configuration not stated)	none (no result: BB579 growth dn, Measles CPE, Yeast lifespan up)
CN(C(=O)c1c(Cl)nc2sccn12)C1CCCCC1	Measles CPE 23.3
COc1cc(S(=O)(=O)N2CCC(c3nc4ccccc4s3)CC2)ccc1S(=O)(=O)NC1CCCC1	Efa HMGR inh 13.9 (no result: Yeast lifespan up)
CCc1ccc(NC(=O)CCc2nc3ccccc3[nH]2)cc1	none (no result: BB579 growth dn, Measles CPE, Yeast lifespan up)
C=CCn1c(C)c(C(C)=O)cc(NC(=O)c2ccccc2)c1=O	none (no result: BB579 growth dn, Measles CPE, Yeast lifespan up)
CCc1ccc(NC(=O)C(C)OC(=O)c2cccc(S(=O)(=O)N3CCc4ccccc4C3)c2)cc1 (configuration not stated)	none
COc1cccc(N2[C@@H](CC(=O)O)c3cc(C(F)(F)F)ccc3S2(=O)=O)c1	none (no result: BB579 growth dn, Measles CPE, Efa HMGR inh, Yeast lifespan up, Arbovirus inh)
CN(C)c1ccc(S(=O)(=O)c2ccc(Cl)cc2)cc1	Yeast lifespan up 71 (no result: Rad51 HR inh)
Cc1ccc(Nc2nnc(SCC(=O)NCCN3C(=O)CSC3=O)s2)cc1	none
COc1ccc(CNC(=O)c2cc3c(s2)CN(Cc2ccccc2)C3)cc1	none (no result: BB579 growth dn, Measles CPE, Yeast lifespan up)
O=C(O)c1ccccc1C(=O)Nc1ccccc1	none
CS(=O)(=O)n1nc(-c2ccc(Cl)cc2)nc1N	none (no result: BB579 growth dn, Measles CPE, Yeast lifespan up)
COc1ccc(-c2cc(C(=O)O)c3ccccc3n2)c(OC)c1	none (no result: Rad51 HR inh)
O=C(O)[C@@H]1CCCC[C@@H]1C(=O)N1CCc2ccccc2C1CN1C(=O)c2ccccc2C1=O (some centres not stated)	Measles CPE 63.7
CCOC(=O)c1c(/N=C/c2cc([N+](=O)[O-])ccc2O)sc(C)c1C	BB579 growth dn 61.4
N#CC1=C(SCC(=O)Nc2ccccc2)NC(=O)CC1c1ccc(O)cc1 (configuration not stated)	Arbovirus inh 42.2
COc1ccc(/C=C/c2nnc(NC(=O)COc3ccc(C)cc3)s2)cc1	none
CC(C)CCNC(=O)CCCOc1ccccc1	Measles CPE 45.3
CCN1CCN(C(=O)c2cc3cc([N+](=O)[O-])ccc3oc2=O)CC1	none (no result: BB579 growth dn, Measles CPE, Yeast lifespan up)
O=C(O)c1ccccc1Sc1c([N+](=O)[O-])cc(C(F)(F)F)cc1[N+](=O)[O-]	Arbovirus inh 30.9 (no result: BB579 growth dn, Measles CPE, Yeast lifespan up)
CCC(C)(C(=O)Nc1ccccc1C)N(C(=O)CNC(C)=O)c1ccccc1C (configuration not stated)	none
COc1ccc(CCNC(=O)c2ccc(-c3ccc([N+](=O)[O-])cc3Cl)o2)cc1	none
CCCCOC(=O)Nc1nnc(CCc2ccccc2)s1	Measles CPE 51
CCCCCc1nc2c(=O)n(C)c3ccccc3c2o1	none
CC1=NN(c2ccc(C(F)(F)F)cn2)C(=O)C1	Yeast lifespan up 58
CCn1ccc(C(=O)Nc2ccc(S(=O)(=O)Nc3ccccc3OC)cc2)n1	Yeast lifespan up 67
CC12CN(C(=S)Nc3ccccc3)CC(C)(CN(C(=S)Nc3ccccc3)C1)C2=O	none (no result: BB579 growth dn, Measles CPE, Yeast lifespan up)
COC(=O)C1=C(C(=O)OC)C(c2ccccc2O)c2sc(=O)[nH]c2S1 (configuration not stated)	Yeast lifespan up 45.3
COc1ccc(S(=O)(=O)N2CCCCC2)cc1	none
COc1ccc2oc(=O)c(C(C)=O)cc2c1	Measles CPE 42
CC(C)CNC(=O)CSc1ccc(Cl)cc1	Efa HMGR inh 37.3
CCC(OC(=O)C(NC(=O)c1ccccc1)c1ccccc1)C(=O)Nc1cc(C)on1 (configuration not stated)	Measles CPE 47
COc1ccc2c(=O)c3c(=O)n(Cc4ccco4)c(-c4ccc(C)cc4)nc3oc2c1	Yeast lifespan up 47
